Activity calls are given as the source filed them. The calls are words filed in the database; no cut-off is given here.
What was measured:
[1] = test system: HeLa; test: Cell cycle arrest in human HeLa cells assessed as accumulation at M phase at 36 uM after 20 hrs by DAPI staining relative to taxol; type: functional; settings: in the assay text read “at 32 uM” for “at 36 uM”
Outline: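 HeLa cells were exposed to compound for 20 h and scored for M-phase arrest. Mitotic index was expressed as a percentage of the induction given by 0.1 μM taxol.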

[2] = target: T1, Chromosome-associated kinesin KIF4A (Homo sapiens) (UniProt O95239); test: Inhibition of KIF-4 ATPase activity at 20 uM
T1 sequence (whole entry): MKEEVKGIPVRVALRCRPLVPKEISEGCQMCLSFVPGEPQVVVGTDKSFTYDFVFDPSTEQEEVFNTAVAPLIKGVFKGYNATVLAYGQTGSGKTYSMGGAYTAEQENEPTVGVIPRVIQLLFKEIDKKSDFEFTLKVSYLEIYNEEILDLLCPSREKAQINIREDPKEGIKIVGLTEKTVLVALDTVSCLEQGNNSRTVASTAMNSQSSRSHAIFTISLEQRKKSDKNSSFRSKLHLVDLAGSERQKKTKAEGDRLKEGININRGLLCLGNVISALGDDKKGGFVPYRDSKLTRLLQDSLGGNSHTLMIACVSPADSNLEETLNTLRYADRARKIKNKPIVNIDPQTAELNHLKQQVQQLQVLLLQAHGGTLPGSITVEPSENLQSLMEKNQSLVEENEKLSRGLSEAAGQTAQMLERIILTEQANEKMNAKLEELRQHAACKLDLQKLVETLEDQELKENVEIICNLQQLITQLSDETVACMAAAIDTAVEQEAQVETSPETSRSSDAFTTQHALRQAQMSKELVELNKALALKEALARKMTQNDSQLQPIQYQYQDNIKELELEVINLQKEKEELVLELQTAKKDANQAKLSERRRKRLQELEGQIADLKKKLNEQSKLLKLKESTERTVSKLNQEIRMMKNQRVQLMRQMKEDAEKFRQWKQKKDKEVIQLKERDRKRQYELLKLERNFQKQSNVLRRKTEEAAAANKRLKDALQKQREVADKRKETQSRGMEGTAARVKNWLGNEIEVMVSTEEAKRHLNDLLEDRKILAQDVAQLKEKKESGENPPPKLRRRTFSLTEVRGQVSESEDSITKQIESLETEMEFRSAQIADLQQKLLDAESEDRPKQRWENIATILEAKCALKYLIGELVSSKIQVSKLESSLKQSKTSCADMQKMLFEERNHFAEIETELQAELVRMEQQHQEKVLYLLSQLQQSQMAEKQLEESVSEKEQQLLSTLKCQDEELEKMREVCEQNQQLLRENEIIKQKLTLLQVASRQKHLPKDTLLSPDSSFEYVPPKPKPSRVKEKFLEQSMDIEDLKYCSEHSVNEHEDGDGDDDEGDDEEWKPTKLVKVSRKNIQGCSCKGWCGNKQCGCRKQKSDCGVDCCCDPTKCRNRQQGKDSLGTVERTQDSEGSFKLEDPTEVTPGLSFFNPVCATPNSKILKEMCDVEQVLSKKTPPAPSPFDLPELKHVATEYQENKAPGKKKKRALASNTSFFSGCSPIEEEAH

[3] = species on record: Sus scrofa; test: Inhibition of pig brain topoisomerase 2-mediated supercoiled DNA relaxation after 20 mins by agarose gel electrophoresis analysis
Outline: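 Supercoiled DNA was incubated with topo II, with or without test compound. Gel lanes included supercoiled DNA alone, DNA plus enzyme without compound, and DNA plus enzyme with AMSA as the reference inhibitor.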

CC(C)(C)c1ccc2c(c1)[nH]c1ccccc12
Activity [1]: 37%
inhibition [2]: inactive
inhibition [3]: inactive

FC(F)(F)c1ccc2c(c1)[nH]c1ccccc12
inhibition [2]: inactive
inhibition [3]: inactive

FC(F)(F)c1ccc2[nH]c3ccccc3c2c1
Activity [1]: 57%
inhibition [2]: inactive
inhibition [3]: inactive
